Reference: ChEMBL document CHEMBL3758106, “Antitumor Activity of Americanin A Isolated from the Seeds of Phytolacca americana by Regulating the ATM/ATR Signaling Pathway and the Skp2-p27 Axis in Human Colon Cancer Cells” (J Nat Prod, 2015)
Calls of active or inactive are those of the source. The calls are words filed in the database; no cut-off is given here.

How the values were obtained:
[1] = Decrease in phosphorylated p27 expression at Thr187 in human HCT116 cells after 24 hrs by western blot analysis; format: functional, cell-based; conditions: HCT-116
Procedure, shortened: (§1)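 HCT116 cells exposed 24 h in complete medium; lysed in RIPA buffer (pH 8.0), protein by BCA, equal loads run on 8–13% SDS-PAGE, PVDF transfer, blocked in 5% BSA/TBST, primary antibodies overnight at 4 °C, HRP secondaries 2 h RT, ECL detection; β-actin as loading control.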

HCT-116 [2] = test: Induction of cell cycle arrest in human HCT116 cells assessed as accumulation at G2/M phase at 7.5 uM after 48 hrs by propidium iodide staining-based flow cytometric analysis in presence of RNase A (reference value: 19.7%); format: functional
[3] = Upregulation of MDM2 expression in human HCT116 cells at 7.5 to 30 uM after 24 hrs by Western blot analysis; format: functional, cell-based; conditions: HCT-116
HCT-116 [4] = test: Increase in p21 expression in human HCT116 cells after 24 hrs by western blot analysis; format: functional, cell-based; procedure, shortened: as §1
HCT-116 [5] = test: Induction of apoptosis in human HCT116 cells assessed as viable cells at 30 uM after 48 hrs by annexin V-FITC/propidium iodide staining-based flow cytometric analysis in presence of NAC (reference value: 87.4%); format: functional; conditions: HCT-116, 48 h, read-out: Activity
HCT-116 [6] = test: Induction of cell cycle arrest in human HCT116 cells assessed as accumulation at S phase at 7.5 uM after 48 hrs by propidium iodide staining-based flow cytometric analysis in presence of RNase A (reference value: 16.2%); format: functional
HCT-116 [7] = test: Induction of apoptosis in human HCT116 cells assessed as late apoptotic cells at 7.5 uM after 48 hrs by annexin V-FITC/propidium iodide staining-based flow cytometric analysis (reference value: 5.2%); format: functional
[8] = Decrease in Skp1 expression in human HCT116 cells at 7.5 to 30 uM after 24 hrs by western blot analysis; format: functional, cell-based; conditions: HCT-116; procedure, shortened: as §1
Mus musculus = test: Toxicity in nude mouse assessed as change in body weight at 5 to 10 mg/kg, ip administered 3 times per week measured on day 41; format: organism-based; conditions: in vivo
Procedure, shortened: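 Nude mice implanted s.c. in the flank with 2 × 10^6 HCT116 cells. Once tumors reached about 120 mm3, mice were randomized, six per group, to vehicle or compound at 5 or 10 mg/kg ip (200 μL) three times weekly; irinotecan 10 mg/kg ip once weekly as reference. Body weight recorded twice weekly to assess toxicity; study ended day 41.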

HCT-116 [9] = test: Induction of apoptosis in human HCT116 cells assessed as cleaved PARP level at 30 uM up to 24 hrs by Western blot analysis; format: functional, cell-based
[10] = target: Cullin-1/S-phase kinase-associated protein 1 (Homo sapiens) (UniProt Q13616+P63208); test: Inhibition of Cul-1/Skp1 protein interaction in human HCT116 cells after 24 hrs by immunoprecipitation assay; format: cell-based; conditions: HCT-116
Sequence of Cullin-1/S-phase kinase-associated protein 1 (Homo sapiens) (P63208 whole entry, looked up): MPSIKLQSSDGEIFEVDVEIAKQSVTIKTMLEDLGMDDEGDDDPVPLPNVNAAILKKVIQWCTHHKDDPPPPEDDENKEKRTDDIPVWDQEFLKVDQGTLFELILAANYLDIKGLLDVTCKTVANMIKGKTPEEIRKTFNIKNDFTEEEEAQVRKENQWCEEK
Sequence of Cullin-1/S-phase kinase-associated protein 1 (Homo sapiens) (Q13616 whole entry, looked up): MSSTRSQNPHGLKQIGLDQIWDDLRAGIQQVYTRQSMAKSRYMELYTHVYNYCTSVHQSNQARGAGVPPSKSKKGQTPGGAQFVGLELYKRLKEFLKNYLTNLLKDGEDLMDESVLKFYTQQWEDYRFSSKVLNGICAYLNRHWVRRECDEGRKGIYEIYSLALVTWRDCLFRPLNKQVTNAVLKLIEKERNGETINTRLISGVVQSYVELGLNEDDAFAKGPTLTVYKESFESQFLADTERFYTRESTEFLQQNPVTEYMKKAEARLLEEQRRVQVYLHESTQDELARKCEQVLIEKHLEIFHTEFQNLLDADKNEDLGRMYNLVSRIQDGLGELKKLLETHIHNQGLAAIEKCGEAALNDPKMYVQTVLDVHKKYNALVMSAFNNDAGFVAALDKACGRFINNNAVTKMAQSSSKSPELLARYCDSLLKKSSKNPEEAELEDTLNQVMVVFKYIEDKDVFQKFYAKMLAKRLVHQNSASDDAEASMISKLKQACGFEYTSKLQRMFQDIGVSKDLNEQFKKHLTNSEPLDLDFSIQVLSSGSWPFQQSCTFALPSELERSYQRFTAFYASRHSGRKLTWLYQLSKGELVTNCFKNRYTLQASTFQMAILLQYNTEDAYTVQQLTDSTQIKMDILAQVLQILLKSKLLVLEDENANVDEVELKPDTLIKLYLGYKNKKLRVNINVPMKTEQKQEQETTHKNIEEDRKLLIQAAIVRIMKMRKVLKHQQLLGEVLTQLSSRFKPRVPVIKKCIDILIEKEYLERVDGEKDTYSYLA
Procedure, shortened: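 Protein measured by Bradford, equal amounts pulled down with anti-Cul-1 antibody on Protein G sepharose at 4 °C. Eluates boiled in Laemmli buffer with 2-mercaptoethanol and probed by Western blot.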

HCT-116 [11] = test: Induction of cell cycle arrest in human HCT116 cells assessed as accumulation at G2/M phase at 15 uM after 24 hrs by propidium iodide staining-based flow cytometric analysis in presence of RNase A (reference value: 20.6%); format: functional
HCT-116 [12] = test: Induction of cell cycle arrest in human HCT116 cells assessed as accumulation at sub-G1 phase at 15 uM after 24 hrs by propidium iodide staining-based flow cytometric analysis in presence of RNase A (reference value: 1.5%); format: functional
HCT-116 [13] = test: Induction of cell cycle arrest in human HCT116 cells assessed as accumulation at S phase at 30 uM after 24 hrs by propidium iodide staining-based flow cytometric analysis in presence of RNase A (reference value: 13.4%); format: functional
HCT-116 [14] = test: Induction of apoptosis in human HCT116 cells assessed as increase in Bim expression after 48 hrs by Western blot analysis; format: functional, cell-based
Procedure, shortened: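 Cells treated for 48 h and lysed in RIPA buffer (pH 8.0). Total protein was measured by BCA, and equal protein was resolved on 8−13% SDS-PAGE and moved to PVDF. Membranes were blocked in 5% BSA/TBST and given primary antibody overnight at 4 °C, then an HRP secondary for 2 h at RT. Detection by enhanced chemiluminescence.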

HCT-116 [15] = test: Induction of morphological change in human HCT116 cells assessed as appearance of rounded cells at 30 uM after 24 to 48 hrs by phase contrast microscopic analysis; format: functional, cell-based
Procedure, shortened: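 HCT116 cells incubated with compound for 24 h, then viewed and photographed under phase-contrast microscopy; also examined at 48 h.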

[16] = Antiproliferative activity against human HCT116 cells assessed as cell viability after 72 hrs by SRB assay; format: functional, cell-based; conditions: HCT-116, 72 h
Procedure, shortened: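 HCT116 cells in 96-well plates exposed 24, 48 or 72 h; TCA fixation, 0.4% SRB staining, dye solubilised in 10 mM Tris pH 10.0, absorbance at 515 nm; viability relative to solvent-treated control.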

HCT-116 [17] = test: Induction of cell cycle arrest in human HCT116 cells assessed as accumulation at G2/M phase at 15 uM after 48 hrs by propidium iodide staining-based flow cytometric analysis in presence of RNase A (reference value: 19.7%); format: functional
[18] = Upregulation of phosphorylated ATM expression in human HCT116 cells at 1 hr by Western blot analysis; format: functional, cell-based; conditions: HCT-116
HCT-116 [19] = test: Induction of cell cycle arrest in human HCT116 cells assessed as accumulation at G0/G1 phase at 7.5 uM after 48 hrs by propidium iodide staining-based flow cytometric analysis in presence of RNase A (reference value: 54.3%); format: functional
HCT-116 [20] = test: Induction of cell cycle arrest in human HCT116 cells assessed as accumulation at G2/M phase at 30 uM after 24 hrs by propidium iodide staining-based flow cytometric analysis in presence of RNase A (reference value: 20.6%); format: functional
HCT-116 [21] = test: Induction of reactive oxygen species in human HCT116 cells at 30 uM after 48 hrs by DCFH-DA staining-based flow cytometric analysis in presence of NAC (reference value: 5.1%); format: functional
Procedure, shortened: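 HCT116 cells seeded overnight, then exposed to test compounds, alone or with NAC, for 48 h in complete medium. Loaded with 20 μM DCFH-DA for 30 min; intracellular ROS in 20 000 cells per group read by flow cytometry as histograms.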

HCT-116 [22] = test: Induction of apoptosis in human HCT116 cells assessed as decrease in Bcl-xL expression at 7.5 to 30 uM after 48 hrs by Western blot analysis; format: functional, cell-based
Procedure, shortened: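 HCT116 cells exposed 48 h; Western blot of RIPA lysates (BCA quantification, SDS-PAGE, PVDF, overnight primary antibodies at 4 °C, HRP secondary, ECL).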

[23] = Downregulation of cdc2 expression in human HCT116 cells at 7.5 to 30 uM after 24 hrs by Western blot analysis; format: functional, cell-based; conditions: HCT-116; procedure, shortened: as §1
HCT-116 [24] = test: Induction of reactive oxygen species in human HCT116 cells at 7.5 uM after 48 hrs by DCFH-DA staining-based flow cytometric analysis (reference value: 5.1%); format: functional

O=C/C=C/c1ccc2c(c1)O[C@@H](CO)[C@H](c1ccc(O)c(O)c1)O2 [AMERICANIN A]
Activity [1]: Active
Activity (HCT-116 [2]): 19%
Activity [3]: Active
Activity (HCT-116 [4]): Dose-dependent effect
viability at 30 µM (HCT-116 [5]): 73.2%
Activity (HCT-116 [6]): 13.5%
Activity (HCT-116 [7]): 10.4%
Activity [8]: Active
Activity (Mus musculus): Non-toxic
Activity (HCT-116 [9]): Active
inhibition [10]: inactive
Activity (HCT-116 [11]): 31.8%
Activity (HCT-116 [12]): 3%
Activity (HCT-116 [13]): 18.4%
Activity (HCT-116 [14]): Dose-dependent effect
Activity (HCT-116 [15]): Active
IC50 [16]: 8.7 µM
Activity (HCT-116 [17]): 20.3%
Activity [18]: Dose-dependent effect
Activity (HCT-116 [19]): 55.2%
Activity (HCT-116 [20]): 38.9%
Activity (HCT-116 [21]): 9.9%
Activity (HCT-116 [22]): Active
Activity [23]: Active
Activity (HCT-116 [24]): 5.2%
